Results from paper PMC10884431 (Heliyon, 2024).

Experiments:
[1] = test system: alpha-glucosidase; details: from the lichen Parmotrema dilatatum; cited from earlier work
[2] = molecular target: HIV-1 reverse transcriptase (Human immunodeficiency virus type 1 group M subtype B, UniProt P03366); test: HIV-1 reverse transcriptase inhibition assay; type: biochemical; details: positive control at 1 μM
How it was run: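 Test compound in DMSO is added, then reverse transcriptase (25 nM solution), and the mix is held 30 min at room temperature. The reaction is stopped with EDTA, PicoGreen is added and endpoint fluorescence is read at 485/535 nm. % inhibition is taken against a DMSO control, minus an EDTA-pretreated blank. Nevirapine is the reference.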

[3] = test system: macrophages; test: Nitric oxide; type: cell-based; details: positive control at 5 μM
How it was run: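 NO production measured by absorbance at 540 nm on a microplate reader. The assay was run in triplicate and repeated in three independent experiments.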

[4] = molecular target: SARS-CoV-2 main protease (M^pro) (Severe acute respiratory syndrome coronavirus 2, UniProt P0DTD1); test: M^pro inhibition assay; type: biochemical; details: read-out: SARS-CoV-2 M^pro inhibition percentage, reference at 1 μM

COC(=O)c1c(C)c(Cc2c(O)c(Oc3c(C=O)c(O)cc(C)c3C(=O)OC)c3c(c2O)C(=O)O[C@@H]3OC)c(O)c(C=O)c1O [parmetherines B]
Alpha-glucosidase inhibition (in words) [1]: strong

Cc1ccnc2c1NC(=O)c1cccnc1N2C1CC1 [Nevirapine]
HIV-1 reverse transcriptase inhibition percentage [2]: 38.3 ± 2.5%

Cc1ccc(S(=O)(=O)/C=C/C#N)cc1 [Bay 11–7082]
% NO inhibition ±SD [3]: 72.5 ± 3.9%
% Cell viability ±SD ([3]; NO assay): 82.7 ± 5.3%

Cc1cccc(C)c1OCC(=O)N[C@@H](Cc1ccccc1)[C@@H](O)C[C@H](Cc1ccccc1)NC(=O)[C@H](C(C)C)N1CCCNC1=O [Lopinavir]
inhibition at 1 µM [4]: 47.7 ± 1.7%

COC(=O)c1c(C)c(Cc2c(O)c(Oc3c(C=O)c(O)cc(C)c3C(=O)OC)c3c(c2O)C(=O)O[C@@H]3O)c(O)c(C=O)c1O [parmetherines A]
Alpha-glucosidase inhibition (in words) [1]: strong
